Measured values taken from ChEMBL document CHEMBL4513216, “Probing the Open Global Health Chemical Diversity Library for Multistage-Active Starting Points for Next-Generation Antimalarials” (ACS Infect Dis, 2020).

assay: Toxicity liver stage against HepG2, at 10uM; type: cell-based; parameters: test concentration 10 uM, cell line HepG2-A16-CD81EGFP; details: human, HepG2-A16-CD81EGFP cells; read-out: INHIBITION
Summary of the method: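 Uninfected HepG2-A16-CD81EGFP cells, 3 × 10^3 per well, 1536-well, plated on prespotted compound at 10 μM final, parasite-free screening media added to match infected plates; puromycin 10 μM positive, DMSO 0.5% negative; run in parallel with 48 h PbLuc assay at 37 °C, 5% CO2; viability by CellTiter-Glo luminescence, normalized to controls.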

Compound | cytotoxicity at 10 µM
COc1ccc(-c2nnc([C@H]3CCN(CC4CC4)C3)o2)cc1 | -4.6%
CC1=C[C@@H](CC#N)[C@H](C(C)C)C[C@H]1CC(=O)N1CCN(C)CC1 | -4.42%
CN1C[C@H](O)C[C@H]1c1nc(-c2ccc3c(c2)OCO3)no1 | 6.88%
O=c1c2cnc(N3CCOCC3)nc2ccn1-c1ccccc1 | -3.12%
Cn1cc(NC(=O)c2cc3c(s2)CCCC3)cn1 | -2.17%
Cc1cnc(C(=O)NCC2Cc3ccccc3O2)cn1 (configuration not stated) | -0.71%
N#Cc1cccnc1NCCc1cc(F)cc2c1OCOC2 | 19.5%
CS(=O)(=O)c1ccc(NC(=O)NCCC2=CCCCC2)cc1 | -0.529%
Cc1c(C(=O)NC2=NCCS2)cnn1-c1ccc(Br)cc1 | -0.647%
COC(=O)C1CN(CC(=O)Nc2cccc(OC)c2)c2ccccc21 (configuration not stated) | 11.1%
O=C(Nc1cnc(C2CC2)nc1)N1CCCC1 | -14.9%
CS(=O)(=O)NCCC(=O)NC1(c2ccc(F)cc2)CCCC1 | -1.1%
Cn1cccc(NC(=O)COc2ccc(Cl)cc2)c1=O | 4.69%
COc1ccccc1-c1cc(NC(=O)CCS(=O)(=O)C2CCCC2)[nH]n1 | -123%
CCc1cnc(CN2CCOC(c3nc(C)n[nH]3)C2)o1 (configuration not stated) | -4.83%
COc1ccccc1OCCC(=O)NCc1ncc(C)c(OC)c1C | -3.63%

Compound | cytotoxicity at 10 µM
CC(C(=O)NC(C)(C)C)N1CCC(C(=O)Nc2cnccn2)CC1 (configuration not stated) | -1.36%
COc1ccccc1OCc1cc(C(=O)N2CCS(=O)(=O)CC2)n[nH]1 | -2.93%
Cc1cc(C(=O)NC(C)C(=O)Nc2cc(F)ccc2C)nc(C)n1 (configuration not stated) | -3.71%
COc1ccc(F)cc1C(=O)N1CC(c2ccncc2)C1 | -4.93%
CCc1ccc(-c2cn3c(C(=O)NCC(C)C(=O)NC)csc3n2)cc1 (configuration not stated) | 9.21%
Cc1nn(C)cc1-c1ccnc(N(C)Cc2noc(C(C)C)n2)n1 | 1.41%
CCSC(C)c1nc(-c2ccc(C)nn2)no1 (configuration not stated) | -6.24%
CC(C)(O)CCc1cccc(C(=O)N2CCC3(CCOCC3)CC2)c1 | 1.14%
COc1ccccc1OCc1cc(C(=O)N2[C@H](C)CC[C@@H]2C)n[nH]1 | -2.01%
COc1ccccc1OCc1cc(C(=O)N2CCC(C(C)O)CC2)n[nH]1 (configuration not stated) | 0.127%
Cc1ncsc1CCNC(=O)Cn1nc(C)n(Cc2ccccc2)c1=O | 7.48%
CC(C)c1cc(NC(=O)c2cccnc2)[nH]n1 | -4.24%
O=C(NCc1ccccn1)C1=NN(c2ccccc2)C(=O)CN1 | -0.855%
Cc1ccc(SCCN(C)C(=O)c2cn(C3CCC(N)CC3)nn2)cc1 (configuration not stated) | -8.59%
CC(C)NC(=O)CN(C)CC(=O)Nc1ccnn1C(C)C1CC1 (configuration not stated) | -6%
Cc1ccc2nc(CNCCCOc3ccccc3)cc(O)c2c1 [UCSF924] | 5.5%
